Laboratory results: ChEMBL document CHEMBL3259614, “Design, synthesis, and structure-activity relationship studies of novel fused heterocycles-linked triazoles with good activity and water solubility” (J Med Chem, 2014)
In brackets after ≈: the same amount, converted by molar mass.

Experiments:
Format in all cases: functional
Candida albicans [1] = assay: Antimicrobial activity against Candida albicans SC5314 after 24 hrs by serial dilution method; conditions: SC5314, 24 h
Method in brief: (§1)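 Broth serial dilution MIC in 96-well plates following NCCLS/CLSI methods. Compounds were dissolved in DMSO and serially diluted in growth medium, with incubation at 35 °C. […] C. parapsilosis 22019 served as the quality-control strain in each assay.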

Candida albicans [2] = assay: Antimicrobial activity against Candida albicans Y0109 after 24 hrs by serial dilution method; conditions: Y0109, 24 h; method in brief: as §1
Candida parapsilosis = assay: Antimicrobial activity against Candida parapsilosis 22019 after 24 hrs by serial dilution method; conditions: Lodderomyces parapsilosis, 22019, 24 h; method in brief: as §1
Nakaseomyces glabratus = assay: Antimicrobial activity against Candida glabrata 537 after 24 hrs by serial dilution method; conditions: Nakaseomyces glabratus, 537, 24 h; method in brief: as §1
Cryptococcus neoformans = assay: Antimicrobial activity against Cryptococcus neoformans 32609 after 72 hrs by serial dilution method; conditions: Cryptococcus neoformans, 32609, 72 h; method in brief: as §1
Aspergillus fumigatus = assay: Antimicrobial activity against Aspergillus fumigatus 7544 after 48 hrs by serial dilution method; conditions: Aspergillus fumigatus, 7544, 48 h; method in brief: as §1

| SMILES | MIC (Candida albicans [1]) | MIC (Candida albicans [2]) | MIC (Candida parapsilosis) | MIC (Nakaseomyces glabratus) | MIC (Cryptococcus neoformans) | MIC (Aspergillus fumigatus) |
| --- | --- | --- | --- | --- | --- | --- |
| Cc1ncc(-c2nc3n(n2)CCN([C@H](C)[C@](O)(Cn2cncn2)c2ccc(F)cc2F)C3)cn1 | 0.0625 µg/mL (≈ 0.134 µM) | 0.125 µg/mL (≈ 0.267 µM) | 0.125 µg/mL (≈ 0.267 µM) | 0.25 µg/mL (≈ 0.535 µM) | 0.125 µg/mL (≈ 0.267 µM) | 32 µg/mL (≈ 68.5 µM) |
| C[C@@H](N1CCc2nc(Br)sc2C1)[C@](O)(Cn1cncn1)c1ccc(F)cc1F | 1 µg/mL (≈ 2.13 µM) | 1 µg/mL (≈ 2.13 µM) | 1 µg/mL (≈ 2.13 µM) | 1 µg/mL (≈ 2.13 µM) | 0.5 µg/mL (≈ 1.06 µM) | 32 µg/mL (≈ 68 µM) |
| COc1ccc(-c2nc3c(s2)CN([C@H](C)[C@](O)(Cn2cncn2)c2ccc(F)cc2F)CC3)cc1 | 1 µg/mL (≈ 2.01 µM) | 1 µg/mL (≈ 2.01 µM) | 0.5 µg/mL (≈ 1 µM) | 1 µg/mL (≈ 2.01 µM) | 1 µg/mL (≈ 2.01 µM) | 16 µg/mL (≈ 32.2 µM) |
| C[C@@H](N1CCc2nc(-c3ccc(F)cc3)sc2C1)[C@](O)(Cn1cncn1)c1ccc(F)cc1F | 1 µg/mL (≈ 2.06 µM) | 1 µg/mL (≈ 2.06 µM) | 2 µg/mL (≈ 4.12 µM) | 4 µg/mL (≈ 8.24 µM) | 1 µg/mL (≈ 2.06 µM) | 16 µg/mL (≈ 33 µM) |
| CC(C)c1ccc(-c2nc3c(s2)CN([C@H](C)[C@](O)(Cn2cncn2)c2ccc(F)cc2F)CC3)cc1 | 0.5 µg/mL (≈ 0.981 µM) | 1 µg/mL (≈ 1.96 µM) | 0.5 µg/mL (≈ 0.981 µM) | 1 µg/mL (≈ 1.96 µM) | 1 µg/mL (≈ 1.96 µM) | 16 µg/mL (≈ 31.4 µM) |
| C[C@@H](N1CCc2nc(-c3cccc(F)c3)sc2C1)[C@](O)(Cn1cncn1)c1ccc(F)cc1F | 2 µg/mL (≈ 4.12 µM) | 2 µg/mL (≈ 4.12 µM) | 2 µg/mL (≈ 4.12 µM) | 8 µg/mL (≈ 16.5 µM) | 2 µg/mL (≈ 4.12 µM) | 32 µg/mL (≈ 65.9 µM) |
| Cc1cccc(-c2nc3c(s2)CN([C@H](C)[C@](O)(Cn2cncn2)c2ccc(F)cc2F)CC3)c1 | 2 µg/mL (≈ 4.15 µM) | 2 µg/mL (≈ 4.15 µM) | 1 µg/mL (≈ 2.08 µM) | 4 µg/mL (≈ 8.31 µM) | 4 µg/mL (≈ 8.31 µM) | 32 µg/mL (≈ 66.4 µM) |
| C[C@@H](N1CCc2nc(-c3cccc(Br)c3)sc2C1)[C@](O)(Cn1cncn1)c1ccc(F)cc1F | 2 µg/mL (≈ 3.66 µM) | 2 µg/mL (≈ 3.66 µM) | 2 µg/mL (≈ 3.66 µM) | 8 µg/mL (≈ 14.6 µM) | 4 µg/mL (≈ 7.32 µM) | 32 µg/mL (≈ 58.6 µM) |
| C[C@@H](N1CCc2nc(-c3ccc(C#N)cc3)sc2C1)[C@](O)(Cn1cncn1)c1ccc(F)cc1F | 0.0625 µg/mL (≈ 0.127 µM) | 0.125 µg/mL (≈ 0.254 µM) | 0.125 µg/mL (≈ 0.254 µM) | 0.5 µg/mL (≈ 1.02 µM) | 0.125 µg/mL (≈ 0.254 µM) | 16 µg/mL (≈ 32.5 µM) |
| C[C@@H](N1CCc2nc(-c3cccs3)sc2C1)[C@](O)(Cn1cncn1)c1ccc(F)cc1F | 0.25 µg/mL (≈ 0.528 µM) | 0.25 µg/mL (≈ 0.528 µM) | 1 µg/mL (≈ 2.11 µM) | 0.5 µg/mL (≈ 1.06 µM) | 0.5 µg/mL (≈ 1.06 µM) | 8 µg/mL (≈ 16.9 µM) |

Other lines, results leading:

| MIC (Candida albicans [1]) | MIC (Candida albicans [2]) | MIC (Candida parapsilosis) | MIC (Nakaseomyces glabratus) | MIC (Cryptococcus neoformans) | MIC (Aspergillus fumigatus) | SMILES |
| --- | --- | --- | --- | --- | --- | --- |
| 0.0625 µg/mL (≈ 0.13 µM) | 0.125 µg/mL (≈ 0.259 µM) | 0.125 µg/mL (≈ 0.259 µM) | 0.5 µg/mL (≈ 1.04 µM) | 0.25 µg/mL (≈ 0.518 µM) | 32 µg/mL (≈ 66.3 µM) | COc1ccc(-c2nc3n(n2)CCN([C@H](C)[C@](O)(Cn2cncn2)c2ccc(F)cc2F)C3)cn1 |
| 0.0625 µg/mL (≈ 0.129 µM) | 0.125 µg/mL (≈ 0.259 µM) | 0.25 µg/mL (≈ 0.517 µM) | 0.25 µg/mL (≈ 0.517 µM) | 0.5 µg/mL (≈ 1.03 µM) | 32 µg/mL (≈ 66.2 µM) | COc1ncc(-c2nc3n(n2)CCN([C@H](C)[C@](O)(Cn2cncn2)c2ccc(F)cc2F)C3)cn1 |
| 0.5 µg/mL (≈ 0.996 µM) | 1 µg/mL (≈ 1.99 µM) | 2 µg/mL (≈ 3.98 µM) | 1 µg/mL (≈ 1.99 µM) | 1 µg/mL (≈ 1.99 µM) | 32 µg/mL (≈ 63.7 µM) | C[C@@H](N1CCc2nc(-c3ccc(Cl)cc3)sc2C1)[C@](O)(Cn1cncn1)c1ccc(F)cc1F |
| 1 µg/mL (≈ 1.87 µM) | 2 µg/mL (≈ 3.73 µM) | 2 µg/mL (≈ 3.73 µM) | 1 µg/mL (≈ 1.87 µM) | 2 µg/mL (≈ 3.73 µM) | 32 µg/mL (≈ 59.8 µM) | C[C@@H](N1CCc2nc(-c3ccc(C(F)(F)F)cc3)sc2C1)[C@](O)(Cn1cncn1)c1ccc(F)cc1F |
| 0.5 µg/mL (≈ 1.04 µM) | 1 µg/mL (≈ 2.08 µM) | 0.5 µg/mL (≈ 1.04 µM) | 1 µg/mL (≈ 2.08 µM) | 0.5 µg/mL (≈ 1.04 µM) | 16 µg/mL (≈ 33.2 µM) | Cc1ccc(-c2nc3c(s2)CN([C@H](C)[C@](O)(Cn2cncn2)c2ccc(F)cc2F)CC3)cc1 |
| 1 µg/mL (≈ 1.83 µM) | 1 µg/mL (≈ 1.83 µM) | 4 µg/mL (≈ 7.32 µM) | 2 µg/mL (≈ 3.66 µM) | 1 µg/mL (≈ 1.83 µM) | 16 µg/mL (≈ 29.3 µM) | C[C@@H](N1CCc2nc(-c3ccc(Br)cc3)sc2C1)[C@](O)(Cn1cncn1)c1ccc(F)cc1F |
| 4 µg/mL (≈ 7.97 µM) | 4 µg/mL (≈ 7.97 µM) | 2 µg/mL (≈ 3.98 µM) | 4 µg/mL (≈ 7.97 µM) | 2 µg/mL (≈ 3.98 µM) | 32 µg/mL (≈ 63.7 µM) | C[C@@H](N1CCc2nc(-c3cccc(Cl)c3)sc2C1)[C@](O)(Cn1cncn1)c1ccc(F)cc1F |
| 1 µg/mL (≈ 2.01 µM) | 1 µg/mL (≈ 2.01 µM) | 1 µg/mL (≈ 2.01 µM) | 1 µg/mL (≈ 2.01 µM) | 2 µg/mL (≈ 4.02 µM) | 16 µg/mL (≈ 32.2 µM) | COc1cccc(-c2nc3c(s2)CN([C@H](C)[C@](O)(Cn2cncn2)c2ccc(F)cc2F)CC3)c1 |
| 0.125 µg/mL (≈ 0.254 µM) | 0.125 µg/mL (≈ 0.254 µM) | 2 µg/mL (≈ 4.06 µM) | 2 µg/mL (≈ 4.06 µM) | 1 µg/mL (≈ 2.03 µM) | 16 µg/mL (≈ 32.5 µM) | C[C@@H](N1CCc2nc(-c3cccc(C#N)c3)sc2C1)[C@](O)(Cn1cncn1)c1ccc(F)cc1F |
| 0.25 µg/mL (≈ 0.546 µM) | 1 µg/mL (≈ 2.19 µM) | 1 µg/mL (≈ 2.19 µM) | 0.5 µg/mL (≈ 1.09 µM) | 0.5 µg/mL (≈ 1.09 µM) | 8 µg/mL (≈ 17.5 µM) | C[C@@H](N1CCc2nc(-c3ccco3)sc2C1)[C@](O)(Cn1cncn1)c1ccc(F)cc1F |
